Experimental data from PubChem BioAssay AID504382 (The Scripps Research Institute Molecular Screening Center, 2011).
Hit rate of the full screen: of about 2,500 compounds, about 460 (18%) were called active. Only a sample is shown. Values without a mark were called inactive.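 How the source made its calls: active means mean activation above a cutoff of low control average plus 3 SD from the earlier screen (cut at about 12% in these data); inactive means the rest.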

Test: compound fluorescence interference without thin filaments, confirmation, artefact control for cardiac RTF calcium sensitizer project, biochemical (AID 504382)
Details: IANBD fluorescence interference counterscreen, buffer, EC20 Ca2+; at 7.2 µM; active compounds read high; scaled: EC20 calcium 0, EC100 calcium 100
Summary of the method: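 Medium: MOPS buffer, 190 mM, with KCl, MgCl2, EGTA, NTA, DTT, pH 7.20; Dosing: one dose of 7.2 µM, 0.7% DMSO; Probe or stimulus: calcium at EC20 level, 0.472 mM final; Incubation: 15 min, 25 °C; Evaluation: compound fluorescence interference relative to control well signal range; Signal: fluorescence, 480/540 nm.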

Row | SMILES | fluorescence artifact activation
1 | COc1ccc(-n2c(C)cc(/C=C3\SC(=S)NC3=O)c2C)cc1 | -0.04%
2 | O=C(C1=C(O)C(=O)N(c2nccs2)C1c1ccccc1)c1cc2ccccc2o1 (stereo not given) | -0.02%
3 | O=C(c1cccs1)N1CCN=C1SCc1cccc(F)c1 | 0.02%
4 | Cn1cc(/C=C2\SC(=S)N(NC(=O)c3ccccc3)C2=O)c2ccccc21 | 2.64%
5 | CCCNC(=S)N1CCC(NC(=O)C23CC4CC(CC(C4)C2)C3)CC1 | 0.09%
6 | O=C(CSc1ccc(Cl)cc1)Nc1cccc(NC(=O)c2ccco2)c1 | 0.39%
7 | CCCC[C@H]1COCCS(=O)(=O)N1Cc1ccc(F)cc1 | 0.08%
8 | CCN1C(=O)/C(=C/C=C2\N(CC)c3cc(S(=O)(=O)N(C)C)ccc3N2c2ccccc2)SC1=S | 0.15%
9 | COc1ccccc1C1=NOC(Cn2c(=O)c3c(ncn3C)n(C)c2=O)C1 (stereo not given) | 0.23%
10 | COc1ccccc1CNC(=O)COC(=O)c1cccc(S(=O)(=O)N2CCOCC2)c1 | 0.16%
11 | N#Cc1ccc(S(=O)(=O)NC2CCN(Cc3ccccc3)CC2)cc1 | 2.37%
12 | CN(C)C(=O)CN1C(=O)C2CCCCN2C(=O)c2ccccc21 (stereo not given) | 0.04%
13 | O=C(Nc1ccccc1C(=O)N/N=C/c1ccco1)c1ccc(F)cc1 | 1.44%
14 | CCn1nc(-c2ccccc2)c2nc3ccccc3nc21 | 4.1%
15 | CCCCOc1ccc(C2OC34CCCCC3C(C#N)(C#N)C2(C#N)C(=N)O4)cc1 (stereo not given) | 0.1%
16 | O=C(O)c1ccc(O)c(O)c1 | -0.01%
17 | O=C1c2cccc3c(O)ccc(c23)C(=O)N1Cc1ccccc1 | 11.9% (active)
18 | CCC(CC)c1nnc(NC(=O)/C=C/c2ccco2)s1 | 0.09%
19 | COC(=O)c1c(NC(=O)c2ccnn2C)sc(C)c1C | 0.09%
20 | C[C@H]1CN([C@@H](C)CO)C(=O)c2cccc(NC(=O)c3nc4ccccc4s3)c2O[C@H]1CN(C)C(=O)Nc1ccc(F)cc1 | 0.31%
21 | COc1ccc2nc3ccccc3nc2c1NC(=O)c1ccc(Br)cc1 | 59.2% (active)
22 | CCN(CC)c1ccc(-c2sc(Nc3ccccc3)n[n+]2-c2ccc(F)cc2)cc1 | 3.87%
23 | CCCN(CCC)c1nc2c(C)cccn2c(=O)c1/C=C1/SC(=S)N(Cc2ccco2)C1=O | 0.05%
24 | COC(C(=O)Nc1c(F)cccc1F)c1ccccc1 (stereo not given) | 0.18%

Row | SMILES | fluorescence artifact activation
25 | COc1cc(/C=C2\SC(=Nc3ccccc3)NC2=O)cc(Cl)c1O | 0.21%
26 | COc1cc(C(=O)NCc2nnc(SCC(=O)Nc3ccc4c(c3)OCO4)o2)cc(OC)c1OC | 35.2% (active)
27 | CCOC(=O)C(C(=O)Nc1cccc(C)n1)C1CCCCC1 (stereo not given) | -0.06%
28 | CCOC(=O)/C(=C/C=C1\Sc2cc(C)c(C)cc2N1CC)C(C)=O | 0.02%
29 | O=C(c1ccccc1)[C@@H]1[C@@H]2C(=O)N(c3ccc(F)cc3)C(=O)[C@@H]2C2CCCN21 (stereo not given in full) | 1.82%
30 | Cc1c(Br)c(C(=O)N2CCc3ccccc32)nn1C | 0.13%
31 | COc1ccc(S(=O)(=O)N2CCSC2)cc1C | 0.17%
32 | CC(C)(C)NC(=O)NC(=O)Cn1ccsc1=N | 40% (active)
33 | COc1ccc(Cl)cc1NC(=O)CN(C)C(=O)c1ccc(N2CCCCCC2)c([N+](=O)[O-])c1 | 21.3% (active)
34 | COc1ccccc1/C=[N+](\[O-])C1SC(=S)N(C)C1(C)C (stereo not given) | 0.01%
35 | Cc1ccc2oc3c(SCc4nc5ccccc5[nH]4)nc(C)nc3c2c1 | 6.37%
36 | c1ccc(-c2nc(-c3ccco3)n3ccccc23)cc1 | 0.05%
37 | CCOc1cccc2c1OC(c1cc(OC)c(OC)c(OC)c1)N1N=C(c3ccc(C)o3)CC21 (stereo not given) | 0.15%
38 | Cc1ccc(/C=C2\Oc3c(ccc(O)c3CN3CCN(C)CC3)C2=O)cc1 | 0.13%
39 | O=S(=O)(/C=C/c1ccccc1)N1CCc2ccccc2C1 | 0.07%
40 | COc1cc(/C=C2\CCC(C)C3=C(c4cc(OC)c(OC)c(OC)c4)C(C#N)=C(N)OC32)cc(OC)c1OC (stereo not given) | 14.5% (active)
41 | S=c1[nH]nc(-c2ccc(Cl)cc2)n1-c1ccc2c(c1)OCCO2 | 31.8% (active)
42 | CC(=O)C1=C(O)CCCC1=NCc1nc2ccccc2[nH]1 | 0.23%
43 | COc1ccc(N2CCN(C(=O)Cn3nnc(-c4ccccc4N)n3)CC2)cc1 | 20.6% (active)
44 | CCN(CC)c1ccc2cc(S(=O)(=O)c3ccc(C)cc3)c(=O)oc2c1 | 9.02%
45 | CC1=NN(C(=O)c2ccccc2-n2cccc2)C(O)(C(F)(F)F)C1 (stereo not given) | 0.1%
46 | CCOCCCNS(=O)(=O)c1ccc(NC(=O)c2ccc(OC)c([N+](=O)[O-])c2)cc1 | 0.52%
47 | Cc1cc(Cl)ccc1OCC(=O)NCCOc1nc(N2CCOCC2)nc(N2CCOCC2)n1 | 0.1%
48 | CN(C(=O)C1CCC1C(=O)O)c1nc(-c2ccc(Cl)s2)cs1 (stereo not given) | 21.3% (active)

Row | SMILES | fluorescence artifact activation
49 | CCn1c(=O)c(C(=O)CN2CCCc3ccccc32)c(N)n(Cc2ccccc2)c1=O | 15.2% (active)
50 | O=C(OCCN1C(=O)c2cccc3c(N4CCOCC4)ccc(c23)C1=O)c1ccc(Cl)cc1Cl | 8.85%
51 | CN(C)c1ccc(/C=C/c2ccc3ccccc3n2)cc1 | 0.06%
52 | CCOC(=O)C1CCCN(C(=O)c2cccc(S(=O)(=O)N3CC(C)OC(C)C3)c2)C1 (stereo not given) | 0.05%
53 | COc1ccc2c(CC(=O)N[C@@H](Cc3c[nH]c4ccccc34)C(=O)O)cc(=O)oc2c1 | 4.51%
54 | CCOC(=O)c1c(NC(=O)CSc2nc3cc(Cl)ccc3c(=O)n2Cc2ccco2)sc(C(=O)N(C)C)c1C | 0%
55 | COc1ccc(NC(=O)CNS(=O)(=O)c2cccs2)cc1 | -0.02%
56 | CCC(Oc1cc(Cl)ccc1Cl)C(=O)NNC(=O)CCC(=O)O (stereo not given) | 0.03%
57 | CCOC(=O)/C(C#N)=C\C=C1C=CN(C)C=C1 | 0.04%
58 | COc1ccc(C2=NN(C(=O)COC(=O)c3ccc(NC(=O)CC#N)cc3)C(c3ccco3)C2)cc1 (stereo not given) | 2.58%
59 | Cc1ccc(N=C2NC(=O)/C(=C/c3cn(C)c4ccccc34)S2)cc1C | 0%
60 | Nc1c(C(=O)c2ccc(Cl)cc2)sc2nsc(SCCN3CCOCC3)c12 | 0.08%
61 | COc1cc(N2CCCC2)c(OC)cc1/C=C(/C#N)c1ccc(Br)cc1 | 0.93%
62 | COc1ccc(CC(=O)NCc2csc(-c3cccs3)n2)cc1OC | 0.03%
63 | CCN1C(=S)SC(=O)C1=C1C=C(C)N(Cc2ccco2)C(C)=C1 | 0.18%
64 | O=C(/C=C/c1nc2ccccc2s1)N1CCCCCC1 | 7.06%
65 | CCN(C(=O)c1cnc(NC(C)C)cc1C(F)(F)F)c1ccc(Cl)cc1 | -0.05%
66 | O=C(CSc1nnc(COc2ccccc2)o1)N1CCN(c2ccccc2)CC1 | 12% (active)
67 | Nc1ccn([C@H]2C[C@H](O)[C@@H](CO)O2)c(=O)n1 | 0.1%
68 | COc1ccc(CN=C2NC(=O)CC(C(=O)Nc3ccc(F)cc3)S2)cc1 (stereo not given) | 1.74%
69 | O=c1c(-c2ccc(O)cc2O)coc2cc(O)cc(O)c12 | 0.09%
70 | COc1ccccc1N1CCN(c2ccc([N+](=O)[O-])cc2Cl)CC1 | 18.9% (active)
71 | CN1C(=CC=C2C=C(I)C(=O)C(I)=C2)C(C)(C)c2ccccc21 | 0.22%
72 | COc1ccc2noc3c2c1C(=O)c1ccccc1-3 | 0.01%

Row | SMILES | fluorescence artifact activation
73 | CCOc1ccc(Cn2c3ccc(OC)cc3c3nc4ccccc4nc32)cc1 | 23.1% (active)
74 | COC(=O)c1cc2c(=O)c3ccccc3oc2nc1/C=C/N(C)C | 0.12%
75 | COc1cc(N2CCCC2)c(OC)cc1/C=C1/NC(=S)NC1=O | 16.7% (active)
76 | COC(=O)C1=C(C(=O)c2ccc(C)cc2)C(c2ccc(OC)c(OC)c2)n2nnnc2N1 (stereo not given) | 0%
77 | CCCCCCc1cc2cc(-c3nnc(-c4ccccc4)o3)c(=O)oc2cc1O | 0.03%
78 | CCCN1C(=O)S/C(=C\c2ccc(N3CCOCC3)o2)C1=O | 0.73%
79 | CCCN1C(=O)S/C(=C/c2ccc(N3CCOCC3)o2)C1=O | 31.7% (active)
80 | COc1ccc(S(=O)(=O)N2CCC(C(=O)NC(C)CCc3ccccc3)CC2)cc1 (stereo not given) | -0.01%
81 | CCOCCn1c(CN2CCN(CC)CC2)nc2c1c(=O)n(C)c(=O)n2C | 21.1% (active)
82 | CCCCOC(=O)Nc1nnc(C(C)C)s1 | 148% (active)
83 | COc1ccc(-c2onc3ccc(C(C)=O)cc23)cc1 | 5.91%
84 | CSCCC(NC(=O)c1ccccc1Cl)C(=O)N1CCC1 (stereo not given) | -0.06%
85 | CCCCC1=CC2=C(c3ccco3)C(=O)C(C)(OC(=O)c3ccc(OC)cc3)C(=O)C2=CN1CCc1ccccn1 (stereo not given) | 5.57%
86 | O=C(COc1ccc(Cl)cc1)NCc1ccccc1 | 0.08%
87 | CC(=O)c1ccc2noc(-c3ccc(C)cc3)c2c1 | 0.23%
88 | O=C(Nc1cnn(Cc2c(Cl)cccc2Cl)c1)C(c1ccccc1)c1ccccc1 | -0.07%
89 | Cc1ccnc(N/C=C(\C#N)c2nc(-c3cccc(Br)c3)cs2)c1 | 5.15%
90 | COc1ccc(CC(=O)N(C)Cc2cccc(F)c2)cc1S(=O)(=O)N1CCOCC1 | 0.26%
91 | N#CCC(=O)N/N=C/c1ccc(N2N=C(c3ccccc3)CC2c2ccccc2)cc1 (stereo not given) | -0.02%
92 | CCc1nc(Nc2ccc(O)cc2)c2oc3ccccc3c2n1 | 20.3% (active)
93 | c1ccc(-c2cn3nc4c(nc3n2)CCCC4)cc1 | 19.1% (active)
94 | O=S(=O)(c1ccccc1Cl)N1CCC(Cc2ccccc2)CC1 | 0.09%
95 | CC(=O)Nc1sc(/C(C#N)=C/c2ccc(Cl)c(Cl)c2)nc1-c1ccc(C)cc1 | -0.03%
